Laboratory results taken from ChEMBL document CHEMBL3526127, “Absorption, elimination, and metabolism of CS-1036, a novel α-amylase inhibitor in rats and monkeys, and the relationship between gastrointestinal distribution and suppression of glucose absorption” (Drug Metab Dispos, 2013).

Tests used:
[1] = test system: Cynomolgus monkey; assay: Drug excretion in cynomolgus monkey assessed as drug level found during cage washing at 3 mg/kg, po administered as single dose after 0 to 336 hrs by scintillation counting method; format: ADME, organism-based, Macaca fascicularis; parameters: dose 3 mg/kg, route oral; conditions: in vivo
Method in brief: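 Fasted cynomolgus monkeys (n = 4) received [14C]-labelled drug at 3 mg/kg, iv via saphenous vein (191 µCi/kg) or orally by stomach catheter (156.5 µCi/kg). Urine, feces and water cage-wash were collected to 336 h. Samples were counted by liquid scintillation; feces were homogenized in 4-fold water. Results are % of dose, mean ± S.D.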

[2] = Drug metabolism in F344 rat urine assessed as 1,4-dideoxy-1,4-imino-D-arabinitol formation by LC-MS/MS method; format: ADME, tissue-based
[3] = test system: Cynomolgus monkey; assay: Total drug excretion in cynomolgus monkey at 3 mg/kg, iv administered as single dose after 0 to 48 hrs by scintillation counting method; format: ADME, organism-based, Macaca fascicularis; parameters: dose 3 mg/kg, route intravenous; conditions: in vivo
Method in brief: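 Fasted male cynomolgus monkeys (n = 4) were dosed with 14C-labelled drug at 3 mg/kg, iv via saphenous vein (191 µCi/kg) or orally by stomach catheter (156.5 µCi/kg). Urine, feces and cage-wash water were collected to 336 h. Radioactivity was measured by liquid scintillation counting, with feces homogenized in water, and expressed as % of dose.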

[4] = test system: Plasma; assay: Drug metabolism in po dosed F344 rat plasma by LC-MS/MS method; format: ADME, organism-based; conditions: in vivo
[5] = Drug excretion in F344 rat urine at 1 mg/kg, iv administered as single dose after 0 to 168 hrs by scintillation counting method; format: ADME, organism-based; parameters: dose 1 mg/kg, route intravenous; conditions: in vivo
Method in brief: (§1)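 Fasted F344 rats (152–156 g iv via tail vein; 154–159 g oral; n = 4) received [14C]-labelled drug at 1 mg/kg (41.9 µCi/kg). Animals were kept in metabolic cages; urine and feces were collected to 168 h, and expired CO2 was trapped in 2-aminoethanol/2-methoxyethanol (1:1) to 48 h. Samples were counted by liquid scintillation (feces homogenized). Results are % of dose, mean ± S.D.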

[6] = Drug metabolism in F344 rat feces assessed as N-acetylated 1,4-dideoxy-1,4-imino-D-arabinitol formation by LC-MS/MS method; format: ADME, tissue-based
[7] = Drug excretion in F344 rat feces at 1 mg/kg, po administered as single dose after 0 to 168 hrs by scintillation counting method; format: ADME, organism-based; parameters: dose 1 mg/kg, route oral; conditions: in vivo; method in brief: as §1
[8] = Drug metabolism in human liver S9 fractions at 0.42 uCi/ml assessed as metabolite formation in presence of NADPH after 1 hr at 37 degC by LC-MS/MS method; format: ADME, subcellular, Liver S9 fraction; conditions: s9, 1 h
[9] = Ratio of drug level in blood to plasma in F344 rat after 5 mins; format: ADME
[10] = Oral bioavailability in cynomolgus monkey at 10 mg/kg administered as single dose by LC-MS/MS method; format: ADME, organism-based, Macaca fascicularis; conditions: in vivo
Method in brief: (§2)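 Male F344 rats (146–185 g) and male cynomolgus monkeys (3.48–4.29 kg), n = 4 each, fasted overnight, received single iv or oral doses of 0.3, 1.0, 3.0 or 10.0 mg/kg. Monkeys had 2-week washouts between doses. Plasma was sampled to 48 h and assayed by LC-MS/MS with deuterated internal standard. Noncompartmental analysis: tmax observed; t1/2 by regression on ≥3 terminal log points; Vss = dose·AUMC/(AUC0–inf)²; Foral = oral/iv AUC0–inf at the same dose.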

[11] = AUClast in cynomolgus monkey at 0.3 mg/kg, iv administered as single dose by LC-MS/MS method; format: ADME, organism-based, Macaca fascicularis; parameters: time 0 - last, dose 0.3 mg/kg, route intravenous; conditions: plasma
Method in brief: (§3)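 Fasted male F344 rats (146–185 g) or male cynomolgus monkeys (3.48–4.29 kg), n = 4 per dose, given single iv or oral dose of 0.3, 1.0, 3.0 or 10.0 mg/kg; monkeys dosed with 2-week washouts. Blood sampled to 48 h; plasma stored frozen. LC-MS/MS with deuterated internal standard. Noncompartmental analysis: AUClast by trapezoidal rule; AUC0–inf = AUClast + Ctz/terminal rate constant; mean ± S.D.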

[12] = Oral bioavailability in F344 rat at 3 mg/kg administered as single dose by LC-MS/MS method; format: ADME, organism-based; conditions: in vivo; method in brief: as §2
[13] = Tmax in F344 rat at 1 mg/kg, po administered as single dose by LC-MS/MS method; format: ADME, organism-based; parameters: dose 1 mg/kg, route oral; conditions: in vivo; method in brief: as §2
[14] = AUClast in cynomolgus monkey at 0.3 mg/kg, po administered as single dose by LC-MS/MS method; format: ADME, organism-based, Macaca fascicularis; parameters: dose 0.3 mg/kg, route oral, time 0 - last; conditions: plasma; method in brief: as §3
[15] = molecular target: T1, Alpha amylase (Homo sapiens, UniProt P0DUB6); assay: Inhibition of pancreatic alpha amylase (unknown origin)
T1 sequence (P0DUB6 whole entry): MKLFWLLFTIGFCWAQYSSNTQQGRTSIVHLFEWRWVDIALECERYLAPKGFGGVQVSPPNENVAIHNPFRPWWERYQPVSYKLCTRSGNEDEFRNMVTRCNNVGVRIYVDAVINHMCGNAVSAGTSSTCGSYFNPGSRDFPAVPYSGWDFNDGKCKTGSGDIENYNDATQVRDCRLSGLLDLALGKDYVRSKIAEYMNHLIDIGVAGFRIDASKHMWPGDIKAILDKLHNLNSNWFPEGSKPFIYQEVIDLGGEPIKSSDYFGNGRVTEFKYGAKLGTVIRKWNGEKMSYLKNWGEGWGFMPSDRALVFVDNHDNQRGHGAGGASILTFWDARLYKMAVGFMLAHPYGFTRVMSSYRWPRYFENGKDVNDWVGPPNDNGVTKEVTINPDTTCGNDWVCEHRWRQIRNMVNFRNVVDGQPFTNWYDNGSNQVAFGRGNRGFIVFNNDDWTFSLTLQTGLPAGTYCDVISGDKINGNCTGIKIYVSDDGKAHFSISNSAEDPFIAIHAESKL

[16] = AUClast in cynomolgus monkey at 3 mg/kg, po administered as single dose by LC-MS/MS method; format: ADME, organism-based, Macaca fascicularis; parameters: time 0 - last, dose 3 mg/kg, route oral; conditions: plasma; method in brief: as §3
[17] = Volume of distribution at steady state in cynomolgus monkey at 1 mg/kg, iv administered as single dose by LC-MS/MS method; format: ADME, organism-based, Macaca fascicularis; parameters: dose 1 mg/kg, route intravenous; conditions: in vivo, read-out: Vdss; method in brief: as §2
[18] = AUClast in F344 rat at 10 mg/kg, po administered as single dose by LC-MS/MS method; format: ADME, organism-based; parameters: time 0 - last, dose 10 mg/kg, route oral; conditions: plasma; method in brief: as §3
[19] = Cmax in cynomolgus monkey at 3 mg/kg, po administered as single dose by LC-MS/MS method; format: ADME, organism-based, Macaca fascicularis; parameters: dose 3 mg/kg, route oral; conditions: in vivo
Method in brief: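 Fasted male F344 rats (146–185 g) and cynomolgus monkeys (3.48–4.29 kg), n = 4 each, received a single oral dose; monkeys had 2-week washouts. Plasma sampled up to 48 h, stored at […], assayed by LC-MS/MS with a deuterated internal standard. Cmax taken from observed data by noncompartmental analysis; mean ± S.D. (n = 3 or 4).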

[20] = AUC (0 to infinity) in F344 rat at 3 mg/kg, po administered as single dose by LC-MS/MS method; format: ADME, organism-based; parameters: time infinity, dose 3 mg/kg, route oral; conditions: plasma; method in brief: as §3
[21] = Cmax in F344 rat at 3 mg/kg, po administered as single dose by LC-MS/MS method; format: ADME, organism-based; parameters: dose 3 mg/kg, route oral; conditions: in vivo
[22] = Volume of distribution at steady state in F344 rat at 3 mg/kg, iv administered as single dose by LC-MS/MS method; format: ADME, organism-based; parameters: dose 3 mg/kg, route intravenous; conditions: in vivo, read-out: Vdss; method in brief: as §2

## C[C@H]1O[C@@H](O[C@H]2[C@H](O)[C@@H](O)[C@@H](O[14C@H]3[14C@H](O)[14CH2]N[14C@@H]3[14CH2]O)O[C@@H]2CO)[C@H](O)[C@@H](O)[C@@H]1O
[1]
  Drug excretion: 1.35%
[2]
  Drug metabolism: metabolite_detected
[3]
  Drug excretion: 94.29%
[4]
  Drug metabolism: metabolite_not_detected
[5]
  Drug excretion: 77.21%
[6]
  Drug metabolism: metabolite_detected
[7]
  Drug excretion: 80.28%
[8]
  Drug metabolism: metabolite_not_detected
[9]
  blood plasma ratio at 5 min: 0.575

## C[C@H]1O[C@@H](O[C@H]2[C@H](O)[C@@H](O)[C@@H](O[C@H]3[C@H](O)CN[C@@H]3CO)O[C@@H]2CO)[C@H](O)[C@@H](O)[C@@H]1O
[10]
  bioavailability: 1.2%
[11]
  AUC(0-t): 2000 ng·h/mL
[12]
  bioavailability: 1.73%
[13]
  Tmax: 25 min
[14]
  AUC(0-t): 15 ng·h/mL
[15]
  IC50: 450 nM
[16]
  AUC(0-t): 186 ng·h/mL
[17]
  Vd: 0.271 L/kg
[18]
  AUC(0-t): 1050 ng·h/mL
[19]
  Cmax: 44.8 ng/mL
[20]
  AUC(0-inf): 325 ng·h/mL
[21]
  Cmax: 113 ng/mL
[22]
  Vd: 0.219 L/kg
